Assay outcomes (PubChem BioAssay)
Only some compounds are listed: those with a hit (about 3.5% of all), similar ones and a draw of the others.
TCR CD3 inh = inhibitors of human TCR-CD3 interaction, primary screen, biochemical, fluorescence, TAMRA-labeled TCR probe; T-cell receptor (TCR); inhibition, % at 9.4 µM; hit rate 0.37% among 360,000; in the data active = inhibition above about 19%;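 also: recombinant mutant TCR 2C K166C tagged with TAMRA read by polarization; 0% = receptor in buffer alone and 100% = receptor with positive control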
HTRA1 inhibitor = HTRA1 serine protease inhibitors, primary screen, biochemical, fluorescence polarization, HTS; inhibition, % at 5.96 µM; AID 504803, 2011; hit rate 0.5% among 340,000; Q92743; recombinant HTRA1, FP-rhodamine activity-based probe; in the data active = inhibition above about 36%;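 also: 0% = enzyme with DMSO and 100% = wells lacking enzyme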
Target sequence (Q92743 whole entry, looked up): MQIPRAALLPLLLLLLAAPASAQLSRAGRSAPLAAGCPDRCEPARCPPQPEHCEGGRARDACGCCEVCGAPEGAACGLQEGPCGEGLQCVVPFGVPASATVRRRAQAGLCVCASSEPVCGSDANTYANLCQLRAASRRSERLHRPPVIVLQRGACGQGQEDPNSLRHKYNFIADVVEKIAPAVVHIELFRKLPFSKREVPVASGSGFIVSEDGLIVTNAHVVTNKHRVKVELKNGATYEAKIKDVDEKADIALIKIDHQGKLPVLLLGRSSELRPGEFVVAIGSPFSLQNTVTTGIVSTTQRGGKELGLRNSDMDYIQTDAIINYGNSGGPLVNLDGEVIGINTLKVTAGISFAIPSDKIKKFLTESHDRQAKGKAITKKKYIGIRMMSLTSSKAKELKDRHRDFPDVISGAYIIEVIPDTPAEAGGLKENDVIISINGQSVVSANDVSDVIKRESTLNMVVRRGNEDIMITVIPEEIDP
SIAE primary = human SIAE inhibitors, primary screen, biochemical, fluorescence polarization, FP-Rh probe, 1536-well HTS; Sialate O-acetylesterase (Homo sapiens), Q9HAT2; SIAE FP-Rh probe binding; inhibition, % at 9.66 µM; hit rate 0.69% among 370,000; AID 1053197, 2014;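 active = inhibition above a cutoff: mean of compounds within the control limits plus 3 SD of those, cut at about 17% in these data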;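 also: 0% = plate median of compound wells and 100% = probe without SIAE protein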
mABHD4 FP = ABHD4 inhibitors, primary screen, biochemical, fluorescence polarization, mouse; inhibition, % at 8.92 µM; (Lyso)-N-acylphosphatidylethanolamine lipase (Mus musculus), Q8VD66; AID 720543, 2013; purified mABHD4, FP-Rh probe fluorescence polarization; hit rate 0.54% among 370,000;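 active = inhibition exceeding the mean over every tested compound plus 3 SD, cut at about 30% in these data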;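 also: 0% = plate median of compound wells and 100% = S159A mutant with DMSO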
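Doses – 8.92 µM, single dose · Material – wild-type mouse ABHD4 protein · Replication – single well per compound (singlicate) · Measure – percent inhibition of probe binding, normalized to plate controls · Schedule – 45 min compound pre-incubation plus 60 min probe step, 25 °C · Detection – fluorescence polarization with parallel and perpendicular emission, 525/598 nm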
PRMT1 inh = PRMT1 methyltransferase inhibitors, primary screen, biochemical, fluorescence polarization | Protein arginine N-methyltransferase 1 (Homo sapiens), Q99873 | inhibition, % at 2.79 µM | recombinant PRMT1, activity-based probe fluorescence polarization | hit rate 1.3% among 370,000;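 active = inhibition above about 21% made by adding two undisclosed values, limit read from the data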
rCAG binder = binders of r(CAG) RNA repeats, primary screen, biochemical, fluorescence | inhibition, % at 3 µM | hit rate 1.3% among 370,000 | r(CAG) RNA repeat, TO-PRO-1 dye displacement fluorescence;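 active = inhibition above the plate cutoff, the mean of all test compounds on that plate plus 3 SD, cut at about 35% in these data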;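 also: 0% = DMSO alone and 100% = 100 µM mitoxantrone as full dye displacement; higher means more dye released from RNA so lower well fluorescence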
mABHD4 conf = ABHD4 inhibitors, retest, confirmation, biochemical, fluorescence polarization, mouse; shares compounds with mABHD4 FP; purified mABHD4, FP-Rh probe fluorescence polarization; inhibition, % at 8.92 µM; hit rate 55% among 1,800; AID 720658, 2013;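 active = mean inhibition across replicates above the hit cutoff set in the primary screen, cut at about 30% in these data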;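 also: 0% = wild-type ABHD4 with DMSO and 100% = catalytically dead S159A mutant with DMSO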
SIAE confirm = human SIAE inhibitors, retest, confirmation, biochemical, fluorescence polarization, FP-Rh probe, triplicate | shares compounds with SIAE primary | SIAE FP-Rh activity-based probe | inhibition, % at 9.66 µM | hit rate 13% among 2,300 | AID 1117263, 2014;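 active = mean inhibition of the replicates above the hit cutoff set in the primary screen, cut at about 17% in these data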;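 also: 0% = SIAE with DMSO and probe and 100% = probe without SIAE; inhibitors lower polarization as more probe stays unbound to SIAE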
The depositor's hits bear a star; x = no result shown.

SMILES	TCR CD3 inh	HTRA1 inhibitor	SIAE primary	mABHD4 FP	PRMT1 inh	rCAG binder	mABHD4 conf	SIAE confirm
COc1ccc(C(=O)c2[nH]c(N)c(C(=O)NCCc3c[nH]c4ccccc34)c2-c2ccc(Cl)c(F)c2)cc1	-4	x	21*	34*	4	14	37*	9
CCOC(=O)Cc1cc(=O)c2c(=O)n(-c3ccccc3)[nH]c2[nH]1	6	14	18*	57*	12	27	4	6
CCn1c2ccccc2c2cc(/C=N/NC(=O)c3ccc(O)cc3)ccc21	2	-53	-26	-59	4	26	x	x
COc1ccc(CNc2ncnc3c2[nH]c2cc(OC)c(OC)cc23)cc1	0	14	37*	32*	-1	7	70*	24*
C=CCNc1nc(NCc2cccc(OC)c2)c2sc(-c3ccccc3)cc2n1	-5	x	20*	12	-2	8	x	3
CC(C)c1ccc(OCC(=O)NC2CC(C)(C)NC(C)(C)C2)c(Br)c1	9	3	18*	3	0	2	x	-4
COc1cc(NC(=O)c2ccccc2F)c(OC)cc1NC(=O)CN1CCOCC1	0	-6	17*	5	6	-6	x	3
CN(C(=S)NC(=O)C12CC3CC(CC(C3)C1)C2)c1ccc(O)cc1	17	11	18*	41*	26*	8	15	1
COC(=O)C1CCN(C(=O)COC(=O)CNC(=O)c2ccc(Cl)cc2Cl)CC1	-5	11	20*	2	-3	3	x	-4
COc1ccc(C2C(C(=O)Nc3cc(OC)ccc3OC)CCC(=O)N2c2ccc(OC)cc2)cc1 (stereo not drawn)	x	x	0	-1	-1	7	x	x
CCC(C)Nc1nc(-c2cccc(OC)c2O)nc2ccccc12 (stereo not drawn)	-1	0	14	34*	0	12	37*	x
CCCN1C(=O)/C(=c2\sc3nc(=O)c(Cc4ccc(C)cc4)nn3c2=O)c2ccccc21	4	6	4	3	13	5	x	x
COC(=O)c1c(Cl)c2n3ccccc3c(C)c(-c3ccccc3)c-2c1C(=O)OC	17	9	21*	44*	34*	-20	22	-5
Brc1csc2ncccc12	-5	1	-3	9	2	-1	x	x
C(=C\c1ccccc1)/C=N/Nc1nc2ccccc2[nH]1	-1	32	22*	32*	-1	2	33*	18*
O=C(NC(=S)Nc1cccc2c(O)cccc12)c1ccco1	4	3	17*	30*	6	15	4	2
CCOC(=O)CN1C(=O)CSc2ccc(S(=O)(=O)N3CCOCC3)cc21	7	2	10	-1	-4	-1	x	x
COc1ccc(N2CCN(CCNS(=O)(=O)c3ccc(F)cc3)CC2)cc1	x	x	4	2	0	-1	x	x
O=C(C1CC1)n1ccc2ccc(-c3ccc4ccn(Cc5ccccc5)c4c3)cc21	x	x	1	-1	1	10	x	x
NC(=O)C1CCN(c2nc3ccccc3nc2NS(=O)(=O)c2ccc(Br)cc2)CC1	1	7	1	-2	0	29	x	x
COc1ccc(/C=N/Nc2nc(NCc3ccco3)nc(Nc3ccc(OC)cc3)n2)cc1	1	-4	1	19	-1	10	x	x
CCCCNS(=O)(=O)CC1NCc2cc(OC)ccc21 (stereo not drawn)	x	x	7	-2	-5	6	x	x
COc1ccc(OC)c(/C=N\Nc2nccs2)c1	2	4	18*	7	-2	10	x	2
CC(C)N1C(=O)CC(Nc2ccc(N3CCOCC3)cc2)C1=O (stereo not drawn)	2	10	21*	33*	11	10	42*	3
CCOC(=O)c1[nH]c2ccc(F)cc2c1NC(=O)c1cc(OC)c(OC)c(OC)c1	-2	-21	3	4	3	5	x	x
SMILES	TCR CD3 inh	HTRA1 inhibitor	SIAE primary	mABHD4 FP	PRMT1 inh	rCAG binder	mABHD4 conf	SIAE confirm
Cc1cc(-c2n[nH]c(=S)n2/N=C/c2c[nH]c3ccccc23)n[nH]1	5	-3	-2	-7	8	4	x	x
COc1cc(OC)c(NC(=O)Nc2ccc(OC)c(OC)c2)cc1Cl	-3	-6	-2	0	-1	-3	x	x
Oc1cccc2c(NC(=S)Nc3ccc(SC(F)F)cc3)cccc12	-5	23	19*	40*	17	13	-2	2
CC(C)OC(=O)CSc1nnc(-c2ccccn2)n1C	5	4	18*	2	-3	-2	x	5
CC(=O)NC1CCCCN(Cc2cccc(F)c2)C1=O (stereo not drawn)	x	x	3	5	-3	-1	x	x
COc1ccc(/C=N/Nc2nnc(-c3ncc[nH]3)c3ccccc23)cc1	x	-4	x	x	x	x	x	x
CCCNC(=O)C1(C)CCN1C(=O)c1ccccc1CCc1ccccc1 (stereo not drawn)	-5	x	-5	-9	-4	0	x	x
O=C1NCCCc2c1oc1cc(Br)c(O)c(Br)c21	0	-3	-3	2	6	1	x	x
O=C(NNc1c2ccccc2nc2ccccc12)c1ccc(O)cc1O	-6	26	28*	35*	4	32	62*	10
CC(=O)OC(C(=O)NC1CCCCC1)c1ccccc1F (stereo not drawn)	6	-3	18*	0	-8	-5	x	-4
N#Cc1ccc(Cn2ccc3ccc(-c4ccc5ccn(Cc6ccccc6)c5c4)cc32)cc1	x	x	-5	9	0	20	x	x
COc1cccc(NC(=O)Nc2nc(-c3ccc(OC)c(OC)c3)cs2)c1	2	3	34*	8	-3	34	x	-6
CC(C)c1ccc(Nc2c([N+](=O)[O-])c(=O)n(C)c3ccccc23)cc1	-6	-26	-2	3	-1	1	x	x
CC(C)(C)NC(=O)C(c1ccc(-c2ccccc2)cc1)n1c(=O)c(-c2ccccc2)nc2ccccc21 (stereo not drawn)	4	x	-12	-13	0	9	x	x
O=C(c1ccccc1F)N1CCN(c2ccccc2)CC1	2	-2	17*	-7	0	-2	x	0
